Assay results as given in ChEMBL document CHEMBL3596101, “The Mechanism of Ca(2+) Movement in the Involvement of Baicalein-Induced Cytotoxicity in ZR-75-1 Human Breast Cancer Cells” (J Nat Prod, 2015).
Active and inactive are the calls of the source. The rule behind the calls is not given here.

Key:
[1] = test system: ZR-75-1; assay: Increase in intracellular Ca2+ level in human ZR-75-1 cells at 40 uM measured every 150 secs by fura-2-AM dye-based spectrofluorophotometric analysis in presence of Ca2+ containing medium with PKC inhibitor GF109203X; type: functional, cell-based
In short: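 In Ca2+-containing medium (2 mM CaCl2), 2-APB (30 μM) or GF109203X (2 μM) was added 1 min before 40 μM compound to fura-2-loaded ZR-75-1 cells at 25 °C. Response = net area under curve over a 150 s interval, as % of compound alone. Mean ± SEM, n=3.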

[2] = test system: ZR-75-1; assay: Induction of reactive oxygen species production in human ZR-75-1 cells at 20 to 40 uM after 24 hrs by DCFH-DA probe-based flow cytometric analysis in presence of Ca2+ containing medium with Ca2+ chelator BAPTA-AM; type: functional, cell-based
In short: (§1)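 ZR-75-1 cells treated with 20–40 μM compound for 24 h, with 5 μM BAPTA-AM added first where indicated. Cells suspended at 1 × 10^6/mL, loaded with 10 μM DCFH-DA for 30 min at 37 °C. DCF read by flow cytometry (488 nm excitation, 530/30 nm filter, 10000 cells). % H2O2-positive (M1) after subtracting the baseline without probe. Three experiments.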

[3] = test system: ZR-75-1; assay: Increase in intracellular Ca2+ level in human ZR-75-1 cells at 40 uM treated for 25 secs by fura-2-AM dye-based spectrofluorophotometric analysis in presence of Ca2+-free medium (reference value: 50 +/- 2 nM); type: functional
In short: (§2)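 Fura-2-loaded ZR-75-1 cells (0.5 million per 1 mL, stirred, 25 °C) in Ca2+-containing or Ca2+-free medium. Compound added at 25 s. 340/380 nm excitation, 510 nm emission at 1 s intervals, calibrated to nM. Concentration-response from baseline-subtracted area under curve (25–250 s) as % of 50 μM response in Ca2+ medium. EC50 from Hill fit. Three experiments.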

[4] = test system: ZR-75-1; assay: Induction of apoptosis in human ZR-75-1 cells assessed as activation of caspase-3 at 20 to 40 uM preincubated for 24 hrs followed by Ca2+ chelator BAPTA-AM addition by Western immunoblot analysis; type: functional, cell-based
In short: (§3)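 Confluent ZR-75-1 cells (3 × 10^6/dish) treated with 20, 30 or 40 μM compound for 24 h. Where used, 5 μM BAPTA-AM or 5 μM NAC was added before the compound. About 50 μg lysate protein run on 10% SDS-PAGE, transferred to PVDF, probed for cleaved caspase-9/-3 and β-actin, chemiluminescence. Densitometry normalized to β-actin. Three experiments.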

[5] = test system: ZR-75-1; assay: Induction of apoptosis in human ZR-75-1 cells assessed as early apoptotic cells at 30 uM after 24 hrs by annexin V-FITC/propidium iodide staining-based flow cytometric analysis (reference value: 6.84%); type: functional
In short: (§4)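 ZR-75-1 cells exposed to 20–40 μM compound for 24 h, with 5 μM BAPTA-AM or NAC added first where indicated. Cells stained with Alexa Fluor 488 annexin V/PI for 15 min, at least 20000 cells analysed by flow cytometry (488 nm excitation, 530/575 nm filters). Early = annexin V+/PI−, late = annexin V+/PI+. Three independent biological replicates.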

[6] = test system: ZR-75-1; assay: Cytotoxicity against human ZR-75-1 cells assessed as induction cell death at 20 to 50 uM after 24 hrs by WST-1 assay in presence of Ca2+ containing medium with Ca2+ chelator BAPTA-AM; type: functional, cell-based
In short: (§5)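 WST-1 assay on ZR-75-1 cells seeded at 10000 cells/well, exposed to 0–50 μM compound for 24 h. Where used, 5 μM BAPTA-AM was given for 1 h beforehand, then cells were washed with Ca2+-containing medium. WST-1 incubation 30 min, A450 read. Viability expressed as % of compound-free control. Six wells per treatment, three separate experiments.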

[7] = Cytotoxicity against human ZR-75-1 cells assessed as cell viability at 50 uM measured 20 mins post intracellular Ca2+ level detection by trypan blue exclusion assay relative to control; type: cell-based; conditions: read-out: Activity
In short: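 Fura-2-loaded ZR-75-1 cells were held in the fluorescence cuvette with 50 μM compound. Viability was scored by trypan blue exclusion after 20 min of fluorescence recording.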

[8] = test system: ZR-75-1; assay: Increase in intracellular Ca2+ level in human ZR-75-1 cells treated for 25 secs by fura-2-AM dye-based spectrofluorophotometric analysis in presence of Ca2+ containing medium; type: functional, cell-based; in short: as §2
[9] = test system: ZR-75-1; assay: Induction of reactive oxygen species production in human ZR-75-1 cells at 20 uM after 24 hrs by DCFH-DA probe-based flow cytometric analysis (reference value: 3.623%); type: functional; in short: as §1
[10] = test system: ZR-75-1; assay: Inhibition of endoplasmic reticulum Ca2+ pump inhibitor thapsigargin-induced intracellular Ca2+ increase in human ZR-75-1 cells at 40 uM pretreated with compound followed by thapsigargin induction in presence of Ca2+ free medium; type: functional, cell-based
In short: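 ZR-75-1 cells loaded with 2 μM fura-2-AM for 30 min at 25 °C, then suspended in Ca2+-free medium (pH 7.4; 0.3 mM EGTA, 3 mM MgCl2). Stirred cuvette at 25 °C. Thapsigargin (1 μM) or BHQ (50 μM) given before or after 40 μM compound. Excitation 340/380 nm, emission 510 nm, read at 1 s intervals. [Ca2+]i calibrated with Triton X-100/CaCl2 then EGTA.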

[11] = test system: ZR-75-1; assay: Induction of Ca2+ influx in human ZR-75-1 cells at 40 uM by measuring Mn2+ quenching of fura-2-AM for 200 secs by spectrofluorophotometric analysis in presence of Ca2+ containing medium; type: functional, cell-based
In short: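 Mn2+ quench assay: 50 μM MnCl2 added to fura-2-loaded ZR-75-1 cells in Ca2+-containing medium 1 min before recording. Excitation 360 nm (Ca2+-insensitive), emission 510 nm, 1 s intervals, 25 °C. Compound (40 μM) added during the trace, recorded up to 200 s. Arbitrary units, three experiments.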

[12] = test system: ZR-75-1; assay: Induction of apoptosis in human ZR-75-1 cells at 20 to 40 uM after 24 hrs by annexin V-FITC/propidium iodide staining-based flow cytometric analysis in presence of Ca2+ chelator BAPTA-AM; type: functional, cell-based; in short: as §4
[13] = test system: ZR-75-1; assay: Cytotoxicity against human ZR-75-1 cells assessed as decrease in cell viability after 24 hrs by WST-1 assay; type: functional, cell-based; in short: as §5
[14] = test system: ZR-75-1; assay: Induction of reactive oxygen species production in human ZR-75-1 cells at 40 uM after 24 hrs by DCFH-DA probe-based flow cytometric analysis (reference value: 3.623%); type: functional; in short: as §1
[15] = test system: ZR-75-1; assay: Induction of apoptosis in human ZR-75-1 cells assessed as activation of caspase-9 at 20 to 40 uM preincubated for 24 hrs followed by antioxidant N-Acetylcysteine addition by Western immunoblot analysis; type: functional, cell-based; in short: as §3
[16] = test system: ZR-75-1; assay: Induction of apoptosis in human ZR-75-1 cells assessed as increase in cleaved caspase-9 level at 20 to 40 uM after 24 hrs by Western immunoblot analysis; type: functional, cell-based; in short: as §3
[17] = test system: ZR-75-1; assay: Induction of reactive oxygen species production in human ZR-75-1 cells after 24 hrs by DCFH-DA probe-based flow cytometric analysis; type: functional, cell-based; in short: as §1
[18] = test system: ZR-75-1; assay: Induction of apoptosis in human ZR-75-1 cells assessed as late apoptotic cells at 20 uM after 24 hrs by annexin V-FITC/propidium iodide staining-based flow cytometric analysis (reference value: 2.53%); type: functional; in short: as §4
[19] = test system: ZR-75-1; assay: Induction of apoptosis in human ZR-75-1 cells at 20 to 40 uM preincubated for 24 hrs followed by antioxidant N-Acetylcysteine addition by annexin V-FITC/propidium iodide staining-based flow cytometric analysis; type: functional, cell-based; in short: as §4
[20] = test system: ZR-75-1; assay: Increase in intracellular Ca2+ level in human ZR-75-1 cells at 40 uM treated for 60 secs post PLC inhibitor U73122 addition by fura-2-AM dye-based spectrofluorophotometric analysis in presence of Ca2+ free medium; type: functional, cell-based
In short: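 Performed in Ca2+-free medium with fura-2-loaded ZR-75-1 cells. Response expressed relative to 40 μM compound alone (100%). Three experiments.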

EC50 [8]: 25 µM
SMILES: O=c1cc(-c2ccccc2)oc2cc(O)c(O)c(O)c12 [BAICALEIN]
Activity [1]: inactive
Activity [2]: inactive
Activity [3]: 103 nM
Activity [4]: inactive
Activity [5]: 50.72%
Activity [6]: inactive
viability at 20 min, 50 µM [7]: 95%
Activity [8]: Dose-dependent effect
Activity [9]: 22.707%
inhibition [10]: Active
Activity [11]: Active
Activity [12]: inactive
Activity [13]: Dose-dependent effect
Activity [14]: 43.227%
Activity [15]: inactive
Activity [16]: Active
Activity [17]: Dose-dependent effect
Activity [18]: 2.36%
Activity [19]: inactive
Activity [20]: inactive
